The test system of series [1] is Rattus norvegicus. As to the kind of experiment: Antidiabetic activity in diet-induced obese Sprague-Dawley rat assessed as decrease in glucose excursion at 1 mg/kg, po administered once daily for 3 weeks by OGTT. In kind it is functional, organism-based. Further details: dose 1 mg/kg. Summed up: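 Male Sprague-Dawley DIO rats (n = 10/group), 550–650 g, reverse light/dark cycle, high fat diet from 7 weeks of age; dosed po once daily in Klucel suspension.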

Series [2] has as its system Rattus norvegicus. In words: Antiobesity activity in diet-induced obese rat assessed as reduction in body weight gain at 0.3 mg/kg, po administered once daily for 3 weeks. In kind it is functional. Further details: scale not given: the % may be the effect or the level left. The method, boiled down:
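Male DIO rats, 19 weeks old, on high fat diet for 12 weeks, dosed po once daily with Klucel (hydroxypropyl cellulose) suspension for 22 days; 10 rats per group. Body weight followed throughout; daily food intake recorded on days 1–3, 8, 9, 15 and 16, values averaged per group.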

Series [3] deals with Rattus norvegicus. In words: Antiobesity activity in diet-induced obese rat assessed as reduction in body weight gain at 3 mg/kg, po qd. In kind it is functional. Further details: scale not given: the % may be the effect or the level left. Summed up:
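Male DIO rats given 3 mg/kg po once daily for 1 week, with body weight gain followed. At study end, rats were fasted 4 h and challenged with corn oil 5 mL/kg; plasma triglycerides were measured 4 h later and compared with the vehicle group.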

A short description of series [4]: Extrapolated AUC in Beagle dog at 10 mg/kg, po. As to conditions: in vivo. In kind it is ADME, organism-based, Canis lupus familiaris. Also noted: dose 10 mg/kg, route oral. The method, boiled down:
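Plasma extracted by acetonitrile precipitation and quantified by LC-MS/MS (5.0–5000 ng/mL); noncompartmental PK; bioavailability relative to 5 mg/kg iv; mean of n = 3.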

For series [5], the target named is Cytochrome P450 2C19 (Homo sapiens, UniProt P33261). As to the kind of experiment: Inhibition of CYP2C19. In kind it is ADME.
The test system of series [6] is Rattus norvegicus. As to the kind of experiment: Antidiabetic activity in diet-induced obese Sprague-Dawley rat assessed as effect on insulin level at 1 mg/kg, po administered once daily for 3 weeks measured after 30 mins by OGTT. In kind it is functional, organism-based. Further details: dose 1 mg/kg. Summed up: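 DIO rats (n = 10/group) on high fat diet, dosed po once daily in Klucel suspension for 3 weeks. On day 21 an oral glucose challenge of 2 g/kg was given, and plasma insulin was measured at the 30 min time point.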

Molecules are shown by their SMILES. Active and inactive are the calls of the source. No cut-off for these calls is given here. Where only a bound is given, the exact number is not on record here.

Sequence of Cytochrome P450 2C19 (P33261 whole entry): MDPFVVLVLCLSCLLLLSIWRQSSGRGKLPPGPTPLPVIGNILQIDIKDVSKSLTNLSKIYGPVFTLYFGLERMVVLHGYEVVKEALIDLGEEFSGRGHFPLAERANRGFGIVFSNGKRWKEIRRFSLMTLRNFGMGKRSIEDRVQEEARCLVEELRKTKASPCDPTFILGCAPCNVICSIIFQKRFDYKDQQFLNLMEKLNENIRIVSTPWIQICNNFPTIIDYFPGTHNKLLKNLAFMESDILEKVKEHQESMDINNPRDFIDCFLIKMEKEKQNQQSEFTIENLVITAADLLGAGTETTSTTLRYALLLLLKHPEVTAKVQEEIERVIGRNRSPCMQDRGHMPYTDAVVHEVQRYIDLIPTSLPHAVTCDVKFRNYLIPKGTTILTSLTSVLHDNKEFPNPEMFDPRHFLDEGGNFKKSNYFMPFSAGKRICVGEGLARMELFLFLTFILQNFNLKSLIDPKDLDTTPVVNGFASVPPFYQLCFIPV

The AUC is the area under the concentration-time curve, a measure of exposure. By IC50 is commonly meant the concentration needed to halve the response being measured. For the molecule `O=C(Nc1ccc(C2CCN(C(=O)[C@H]3CC[C@H](C(=O)O)CC3)CC2)cc1)c1nc(-c2ccccc2)oc1C(F)(F)F`, the result in series [1] was Active. Also, the values for the Activity in series [2] and in series [3] were 5% and 4%, respectively. Besides, in series [4], the exposure (AUC) is 77.9 µM·h. Moreover, the 50% inhibitory concentration (IC50) in series [5] is greater than 50 µM. Further, in series [6], the outcome was inactive.

Source of the values: ChEMBL document CHEMBL1764953, “Discovery of orally active carboxylic acid derivatives of 2-phenyl-5-trifluoromethyloxazole-4-carboxamide as potent diacylglycerol acyltransferase-1 inhibitors for the potential treatment of obesity and diabetes” (J Med Chem, 2011).
